We go through 15 molecules from ChEMBL document CHEMBL1938348, “Novel inhibitors of surface layer processing in Clostridium difficile” (Bioorg Med Chem, 2012).

Each structure is given as a SMILES string. Activity calls are given as the source filed them. No cut-off for these calls is given here. Where a SMILES comes first, the peptide text is derived from it. The star is where a group is joined. X1 = CCOC(=O)/C=C/[C@H](CO)N*

Holding throughout (conditions): Clostridioides difficile
The target in test [1] is T1, Precursor of the S-layer proteins (Clostridium difficile (strain 630)) (UniProt Q183M8).
T1 sequence (whole entry): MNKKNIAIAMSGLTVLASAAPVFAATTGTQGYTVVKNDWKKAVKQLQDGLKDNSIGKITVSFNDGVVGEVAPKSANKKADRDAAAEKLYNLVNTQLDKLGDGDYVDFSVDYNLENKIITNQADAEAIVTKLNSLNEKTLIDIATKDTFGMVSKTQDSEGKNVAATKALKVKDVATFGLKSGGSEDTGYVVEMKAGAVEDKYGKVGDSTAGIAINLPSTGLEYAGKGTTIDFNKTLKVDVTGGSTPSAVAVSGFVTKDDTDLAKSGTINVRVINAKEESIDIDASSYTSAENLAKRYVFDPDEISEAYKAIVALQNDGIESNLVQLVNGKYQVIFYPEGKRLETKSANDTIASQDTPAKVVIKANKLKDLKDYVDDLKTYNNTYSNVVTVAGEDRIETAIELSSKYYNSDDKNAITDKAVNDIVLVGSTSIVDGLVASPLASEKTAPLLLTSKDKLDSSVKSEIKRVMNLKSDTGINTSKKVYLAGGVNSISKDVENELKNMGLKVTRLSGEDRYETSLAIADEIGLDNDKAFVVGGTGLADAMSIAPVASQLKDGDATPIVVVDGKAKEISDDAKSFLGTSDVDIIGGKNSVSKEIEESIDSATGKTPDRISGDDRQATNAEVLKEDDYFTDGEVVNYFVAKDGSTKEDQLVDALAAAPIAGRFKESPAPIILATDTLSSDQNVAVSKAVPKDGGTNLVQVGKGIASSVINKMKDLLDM
Nature of the test: Inhibition of Clostridium difficile 630 S-layer processing of slpA at 100 uM by Western blot analysis. Put shortly: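 C. difficile strain 630 grown overnight (16 h), anaerobic, 37 °C, in BHI with compound at 100 µM or DMSO vehicle. Surface layer proteins extracted with 0.2 M glycine–HCl pH 2.2 (30 min, room temperature), run on SDS–PAGE and semi-dry blotted to PVDF. Probed with rabbit anti-LMW SLP (1/200,000), then goat anti-rabbit-HRP (1/2000). Chemiluminescence read-out.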
A general note: In western blotting, separated proteins are transferred to a membrane and probed.

Test [2] concerns the target T2, Cell surface protein (Clostridium difficile (strain 630)) (UniProt Q183M1).
T2 sequence (whole entry): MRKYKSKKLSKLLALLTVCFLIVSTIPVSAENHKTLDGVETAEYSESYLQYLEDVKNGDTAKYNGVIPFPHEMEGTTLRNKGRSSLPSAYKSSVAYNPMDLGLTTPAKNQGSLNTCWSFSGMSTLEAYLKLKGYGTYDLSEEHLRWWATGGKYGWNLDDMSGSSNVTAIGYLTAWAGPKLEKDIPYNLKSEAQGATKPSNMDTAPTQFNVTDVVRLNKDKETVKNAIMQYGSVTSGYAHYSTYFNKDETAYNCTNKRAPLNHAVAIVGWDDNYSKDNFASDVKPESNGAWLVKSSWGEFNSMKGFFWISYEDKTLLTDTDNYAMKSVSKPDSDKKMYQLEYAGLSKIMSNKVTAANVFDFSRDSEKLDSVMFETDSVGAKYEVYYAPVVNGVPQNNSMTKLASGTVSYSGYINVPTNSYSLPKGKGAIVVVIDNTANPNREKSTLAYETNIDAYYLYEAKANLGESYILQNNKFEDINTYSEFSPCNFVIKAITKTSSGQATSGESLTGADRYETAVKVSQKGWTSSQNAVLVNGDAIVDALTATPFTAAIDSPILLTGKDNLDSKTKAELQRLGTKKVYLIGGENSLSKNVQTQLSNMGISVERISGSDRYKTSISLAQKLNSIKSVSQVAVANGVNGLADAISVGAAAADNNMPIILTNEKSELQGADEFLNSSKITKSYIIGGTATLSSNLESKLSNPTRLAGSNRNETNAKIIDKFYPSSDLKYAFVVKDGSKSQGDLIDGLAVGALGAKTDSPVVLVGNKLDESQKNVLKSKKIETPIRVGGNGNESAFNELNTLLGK
Nature of the test: Binding affinity to Clostridium difficile 630 cwp84 at 74 kDa by Western blot analysis.

Test [3] addresses T2, Cell surface protein (Clostridium difficile (strain 630)). The experiment in a line: Binding affinity to Clostridium difficile 630 higher molecular weight cwp84 by Western blot analysis.
Test [4] has the same target. The experiment in a line: Binding affinity to Clostridium difficile 630 cwp84 at lower band by Western blot analysis.

Take `C[C@H](NC(=O)CF)C(=O)NCCOCCOCCOCCNC(=O)CCCC[C@@H]1SC[C@@H]2NC(=O)N[C@@H]21`: the inhibition result in test [1] is “inactive”.
Same read-out and setting: to `C[C@H](NC(=O)CCl)C(=O)NCCOCCOCCOCCNC(=O)CCCC[C@@H]1SC[C@@H]2NC(=O)N[C@@H]21` belongs “Active”.
In the case of `CC(C)C[C@H](NC(=O)CCl)C(=O)N[C@@H](CCCNC(=N)N)C(=O)NCCOCCOCCOCCNC(=O)CCCC[C@@H]1SC[C@@H]2NC(=O)N[C@@H]21`, the inhibition result in test [1] is “Active”. Further, the result in test [2] and in test [3] was Active.
With `N=C(N)NCCC[C@H](NC(=O)CCl)C(=O)NCCOCCOCCOCCNC(=O)CCCC[C@@H]1SC[C@@H]2NC(=O)N[C@@H]21`, the inhibition entry in test [1] is “Active”.
Regarding `CCOC(=O)/C=C/[C@H](CO)NC(=O)[C@H](Cc1ccc(O)cc1)NC(=O)[C@H](CCCCNC(=O)CCCC[C@@H]1SC[C@@H]2NC(=O)N[C@@H]21)NC(C)=O`, the inhibition entry in test [1] was “Active”. For the same molecule, in test [4], the outcome was Active. Moreover, the result in test [3] was inactive.
As to `CCOC(=O)/C=C/C(=O)N[C@@H](CO)C(=O)NCCOCCOCCOCCNC(=O)CCCC[C@@H]1SC[C@@H]2NC(=O)N[C@@H]21`, in test [1], the inhibition entry was “inactive”.
As for `O=C(CCCC[C@@H]1SC[C@@H]2NC(=O)N[C@@H]21)NCCOCCOCCOCCNC(=O)[C@H](CO)NC(=O)CF`, the inhibition result in test [1] is “inactive”.
Still for that read-out and setting: to `CCOC(=O)/C=C/C(=O)N[C@@H](CC(C)C)C(=O)N[C@@H](CCCNC(=N)N)C(=O)NCCOCCOCCOCCNC(=O)CCCC[C@@H]1SC[C@@H]2NC(=O)N[C@@H]21` belongs “inactive”; to `CCOC(=O)/C=C/C(=O)N[C@@H](CCCNC(=N)N)C(=O)NCCOCCOCCOCCNC(=O)CCCC[C@@H]1SC[C@@H]2NC(=O)N[C@@H]21`, “inactive”.
Take `CCOC(=O)/C=C/[C@H](CO)NC(=O)[C@H](CCCCN)NC(=O)[C@@H](NC(=O)[C@H](CCC(=O)O)NC(=O)[C@H](CC(C)C)NC(C)=O)[C@@H](C)O` (Ac-LETK-X1): the inhibition result in test [1] was “Active”.
With `CCOC(=O)/C=C/[C@H](CO)NC(=O)[C@H](CC(C)C)NC(=O)[C@H](CCCCNC(=O)CCCC[C@@H]1SC[C@@H]2NC(=O)N[C@@H]21)NC(C)=O`, the inhibition result in test [1] was “Active”. Further, the result in test [4] was Active. Moreover, in test [3], the outcome was inactive.
Regarding `CCOC(=O)/C=C/C(=O)N[C@@H](C)C(=O)NCCOCCOCCOCCNC(=O)CCCC[C@@H]1SC[C@@H]2NC(=O)N[C@@H]21`, in test [1], the inhibition entry was “inactive”.
With `CC(C)C[C@H](NC(=O)CF)C(=O)N[C@@H](CCCNC(=N)N)C(=O)NCCOCCOCCOCCNC(=O)CCCC[C@@H]1SC[C@@H]2NC(=O)N[C@@H]21`, the inhibition entry in test [1] was “inactive”.
On the same count and under the same terms, to `N=C(N)NCCC[C@H](NC(=O)CF)C(=O)NCCOCCOCCOCCNC(=O)CCCC[C@@H]1SC[C@@H]2NC(=O)N[C@@H]21` belongs “inactive”.
The same measure, in the same setting: to `O=C(CCCC[C@@H]1SC[C@@H]2NC(=O)N[C@@H]21)NCCOCCOCCOCCNC(=O)[C@H](CO)NC(=O)CCl` belongs “Active”.
